Experimental data from ChEMBL document CHEMBL1131066, “2-Substituted aminopyrido[2,3-d]pyrimidin-7(8H)-ones. structure-activity relationships against selected tyrosine kinases and in vitro and in vivo anticancer activity” (J Med Chem, 1998).
Values joined by “and” are separate entries in the source; they are usually repeats but may differ in a detail not shown here. Equal values may be shown once. Values belong to the molecule of their own block, whether it stands above or below them.

Experiments:
[1] = molecular target: T1, Fibroblast growth factor receptor 1 (Homo sapiens, UniProt P11362); assay: Inhibition of fibroblast growth factor receptor (FGFr) tyrosine kinase
Method in brief: (§1)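 Recombinant kinases (PDGFr-β, FGFr-1, c-Src), enzyme inhibition IC50. Mean of at least two separate determinations, each done in triplicate; replicate values typically varied under 30%.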

SK-OV-3 [2] = assay: Weight change of SK-OV-3 cell tumors in mice at 40 mg/kg peroral dose, days 15-29 administration; assay type: functional; conditions: route oral
Method in brief: (§2)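 Nude mice (NCr nu/nu, 18–22 g, 6–8 per group) were randomized and implanted with serially passaged tumor fragments in the right axilla on day 0. Oral dosing was based on average cage weight, on the days stated, over a dose range from toxic to ineffective. Vehicle was 50 mM sodium lactate buffer, pH 4.0, or 0.5% methyl cellulose suspension. Host weight change is reported as maximum treatment-related loss.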

[3] = molecular target: Proto-oncogene tyrosine-protein kinase Src (Homo sapiens, UniProt P12931); assay: Inhibition of c-Src tyrosine kinase; assay type: functional; method in brief: as §1
[4] = molecular target: Platelet-derived growth factor receptor (Mus musculus, UniProt P05622+P26618); assay: Inhibition of PDGF-induced autophosphorylation of PDGF-R in NIH3T3 cells
[5] = molecular target: T1, Fibroblast growth factor receptor 1; assay: Inhibitory concentration evaluated against fibroblast growth factor receptor 1.
Mus musculus [6] = assay: Difference in days for treated (T) and control (C) PDGF-transfected fibroblast tumors to reach 750 mg in mice at 50 mg/kg peroral dose, days 1-15 administration; assay type: functional; conditions: route oral
Method in brief: (§3)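 Nude mice (NCr nu/nu), 18–22 g, 6–8 per group, randomized and implanted with serially passaged tumor fragments in the right axilla on day 0. Dosed by average cage weight. Vehicle was 50 mM sodium lactate buffer, pH 4.0, or a 0.5% methyl cellulose suspension for one compound. Cisplatin was given in saline. T − C is the difference in days for treated and control tumors to reach 750 mg.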

C6 [7] = assay: C6 cell growth in soft agar with discontinued treatment; assay type: functional, cell-based, Rattus norvegicus
Method in brief: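 C6 rat glioma cells given 3-day exposure to a concentration series, then washed free of inhibitor and plated in drug-free soft agar; colonies stained and counted after two weeks. IC50; mean of two experiments, each in duplicate.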

C6 [8] = assay: Difference in days for treated (T) and control (C) C6 glioma cell tumors to reach 750 mg in mice at 50 mg/kg peroral dose, days 1-15 administration; assay type: functional; conditions: route oral; method in brief: as §3
COLO 205 [9] = assay: Weight change of COLO 205 tumor cells in mice at 40 mg/kg peroral dose, days 9-23 administration; assay type: functional, organism-based; parameters: dose 40 mg/kg
Method in brief: (§4)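 Tumor-bearing nude mice (NCr nu/nu, 18–22 g, 6–8 per group) were implanted in the right axilla with tumor fragments on day 0 and dosed by average cage weight. Vehicle was 50 mM sodium lactate pH 4.0, or 0.5% methyl cellulose suspension; cisplatin was given in saline. Host body weight change is given as the maximum treatment-related weight loss.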

Mus musculus [10] = assay: Weight change of PDGF-transfected fibroblast cells in mice at 50 mg/kg peroral dose, days 1-15 administration; assay type: functional; conditions: route oral; method in brief: as §2
NIH3T3 [11] = assay: Inhibition of NIH3T3 proliferation by sulforhodamine B assay; assay type: functional, cell-based, Mus musculus
MCF7 [12] = assay: Net reduction in tumor burden between first and last treatments of MCF-7 cell tumors in mice at 50 mg/kg peroral dose, days 1-15 administration; assay type: functional; conditions: route oral
Method in brief: (§5)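 NCr nu/nu nude mice (18–22 g, 6–8 per group, randomized) had tumor fragments, kept by serial passage in nude mice, implanted in the right axilla on day 0. Mice were dosed by average cage weight on the listed days, over a range from toxic to ineffective doses. Vehicle was 50 mM sodium lactate pH 4.0 or 0.5% methyl cellulose suspension. Net log cell kill was taken between first and last treatments.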

NIH3T3 [13] = assay: Growth of NIH3T3 cells in soft agar with continuous treatment; assay type: functional, cell-based; conditions: Mus musculus
Method in brief: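 NIH3T3 cells transfected with PDGF-B exposed to a range of concentrations for 3 days, then cloned in soft agar with the same concentration kept present. Colonies stained and counted after two weeks. IC50; mean of two experiments, each in duplicate.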

MCF7 [14] = assay: Difference in days for treated (T) and control (C) MCF-7 cell tumors to reach 750 mg in mice at 50 mg/kg peroral dose, days 1-15 administration; assay type: functional; conditions: route oral; method in brief: as §3
MCF7 [15] = assay: Weight change of MCF-7 tumor cells in mice at 50 mg/kg peroral dose, days 1-15 administration; assay type: functional, organism-based; parameters: dose 50 mg/kg; method in brief: as §4
COLO 205 [16] = assay: Difference in days for treated (T) and control (C) COLO 205 cell tumors to reach 750 mg in mice at 40 mg/kg peroral dose, days 9-23 administration; assay type: functional; conditions: route oral; method in brief: as §3
C6 [17] = assay: C6 cell growth in soft agar with continuous treatment; assay type: functional, cell-based, Rattus norvegicus
Method in brief: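 C6 rat glioma cells (F10 Ham's with 15% horse serum, 2.5% fetal calf serum) exposed 3 days to a concentration series, then plated in soft agar with compound still present at the same concentration; colonies stained and counted after two weeks. IC50; mean of two experiments, each in duplicate.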

HT-29 [18] = assay: Difference in days for treated (T) and control (C) HT-29 cell tumors to reach 750 mg in mice at 44 mg/kg peroral dose, days 15-29 administration; assay type: functional; conditions: route oral; method in brief: as §3
C6 [19] = assay: Inhibition of C6 cell proliferation in sulforhodamine B assay; assay type: functional, cell-based, Rattus norvegicus
Method in brief: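 C6 rat glioma cells (F10 Ham's, 15% horse serum, 2.5% fetal calf serum) seeded and allowed 24 h to attach, then given serial 2-fold compound dilutions; 4 d at 37 °C, 5% CO2; growth read by sulforhodamine B staining. IC50; mean of two experiments, each in triplicate.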

C6 [20] = assay: Weight change of C6 glioma tumor cells in mice at 50 mg/kg peroral dose, days 1-15 administration; assay type: functional, organism-based; parameters: dose 50 mg/kg; method in brief: as §4
NIH3T3 [21] = assay: Growth of NIH3T3 cell colonies in soft agar with continuous treatment; assay type: functional, cell-based; conditions: Mus musculus
Method in brief: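 Soft agar cloning used PDGF-B-transfected NIH3T3 (NIH3T3/PDGF) cells. Cells were exposed 3 days to a concentration series, then plated in soft agar with the matching compound concentration kept present. Colonies were stained and counted after two weeks. IC50; mean of two experiments, each in duplicate.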

COLO 205 [22] = assay: Net reduction in tumor burden between first and last treatments of COLO 205 cell tumors in mice at 40 mg/kg peroral dose, days 9-23 administration; assay type: functional; conditions: route oral; method in brief: as §5
SK-OV-3 [23] = assay: Difference in days for treated (T) and control (C) SKOV-3 cell tumors to reach 750 mg in mice at 40 mg/kg peroral dose, days 15-29 administration; assay type: functional; conditions: route oral; method in brief: as §3
HT-29 [24] = assay: Weight change of HT-29 tumor cells in mice at 44 mg/kg peroral dose, days 15-29 administration; assay type: functional; conditions: route oral; method in brief: as §4
[25] = molecular target: Platelet-derived growth factor receptor beta (Mus musculus, UniProt P05622); assay: Inhibitory concentration was evaluated against Platelet-derived growth factor receptor beta (PDGFr) tyrosine kinase
[26] = molecular target: Epidermal growth factor receptor (Homo sapiens, UniProt P00533); assay: Inhibitory concentration was evaluated against epidermal growth factor receptor (EGFr) tyrosine kinase
NIH3T3 [27] = assay: Growth of NIH3T3 cell colonies in soft agar with discontinued treatment; assay type: functional, cell-based; conditions: Mus musculus
Method in brief: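 PDGF-B-transfected NIH3T3 (NIH3T3/PDGF) cells exposed 3 days to a concentration series, washed free of inhibitor, plated in drug-free soft agar; colonies stained and counted after two weeks. IC50; mean of two experiments, each in duplicate.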

[28] = molecular target: Proto-oncogene tyrosine-protein kinase Src (Gallus gallus, UniProt P00523); assay: Inhibition of avian c-Src tyrosine kinase
[29] = molecular target: Platelet-derived growth factor receptor (PDGFr) (Rattus norvegicus, UniProt P20786+Q05030); assay: Inhibition of PDGF-induced autophosphorylation of PDGF-R in C6 cells

T1 sequence (P11362 whole entry): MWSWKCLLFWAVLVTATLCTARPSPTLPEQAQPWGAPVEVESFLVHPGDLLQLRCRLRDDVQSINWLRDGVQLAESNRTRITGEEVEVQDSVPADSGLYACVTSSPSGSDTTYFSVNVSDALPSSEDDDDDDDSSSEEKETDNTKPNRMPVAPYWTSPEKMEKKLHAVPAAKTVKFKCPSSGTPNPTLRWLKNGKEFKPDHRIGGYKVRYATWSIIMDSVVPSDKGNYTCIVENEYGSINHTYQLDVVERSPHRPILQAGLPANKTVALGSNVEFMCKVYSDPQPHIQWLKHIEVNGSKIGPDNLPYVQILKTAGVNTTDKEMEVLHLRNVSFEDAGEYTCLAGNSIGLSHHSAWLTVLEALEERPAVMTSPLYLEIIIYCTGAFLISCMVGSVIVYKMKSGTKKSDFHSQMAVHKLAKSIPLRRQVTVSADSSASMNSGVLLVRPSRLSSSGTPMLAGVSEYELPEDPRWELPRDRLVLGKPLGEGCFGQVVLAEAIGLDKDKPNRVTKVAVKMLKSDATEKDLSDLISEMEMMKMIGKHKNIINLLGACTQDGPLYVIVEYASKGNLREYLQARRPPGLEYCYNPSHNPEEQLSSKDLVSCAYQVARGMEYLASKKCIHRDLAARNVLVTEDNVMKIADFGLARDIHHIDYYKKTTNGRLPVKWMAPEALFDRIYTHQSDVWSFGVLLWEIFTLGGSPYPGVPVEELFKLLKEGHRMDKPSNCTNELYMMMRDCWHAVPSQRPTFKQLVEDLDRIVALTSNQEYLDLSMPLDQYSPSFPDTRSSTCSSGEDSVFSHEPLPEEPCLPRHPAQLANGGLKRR
Sequence of Epidermal growth factor receptor (P00533 whole entry): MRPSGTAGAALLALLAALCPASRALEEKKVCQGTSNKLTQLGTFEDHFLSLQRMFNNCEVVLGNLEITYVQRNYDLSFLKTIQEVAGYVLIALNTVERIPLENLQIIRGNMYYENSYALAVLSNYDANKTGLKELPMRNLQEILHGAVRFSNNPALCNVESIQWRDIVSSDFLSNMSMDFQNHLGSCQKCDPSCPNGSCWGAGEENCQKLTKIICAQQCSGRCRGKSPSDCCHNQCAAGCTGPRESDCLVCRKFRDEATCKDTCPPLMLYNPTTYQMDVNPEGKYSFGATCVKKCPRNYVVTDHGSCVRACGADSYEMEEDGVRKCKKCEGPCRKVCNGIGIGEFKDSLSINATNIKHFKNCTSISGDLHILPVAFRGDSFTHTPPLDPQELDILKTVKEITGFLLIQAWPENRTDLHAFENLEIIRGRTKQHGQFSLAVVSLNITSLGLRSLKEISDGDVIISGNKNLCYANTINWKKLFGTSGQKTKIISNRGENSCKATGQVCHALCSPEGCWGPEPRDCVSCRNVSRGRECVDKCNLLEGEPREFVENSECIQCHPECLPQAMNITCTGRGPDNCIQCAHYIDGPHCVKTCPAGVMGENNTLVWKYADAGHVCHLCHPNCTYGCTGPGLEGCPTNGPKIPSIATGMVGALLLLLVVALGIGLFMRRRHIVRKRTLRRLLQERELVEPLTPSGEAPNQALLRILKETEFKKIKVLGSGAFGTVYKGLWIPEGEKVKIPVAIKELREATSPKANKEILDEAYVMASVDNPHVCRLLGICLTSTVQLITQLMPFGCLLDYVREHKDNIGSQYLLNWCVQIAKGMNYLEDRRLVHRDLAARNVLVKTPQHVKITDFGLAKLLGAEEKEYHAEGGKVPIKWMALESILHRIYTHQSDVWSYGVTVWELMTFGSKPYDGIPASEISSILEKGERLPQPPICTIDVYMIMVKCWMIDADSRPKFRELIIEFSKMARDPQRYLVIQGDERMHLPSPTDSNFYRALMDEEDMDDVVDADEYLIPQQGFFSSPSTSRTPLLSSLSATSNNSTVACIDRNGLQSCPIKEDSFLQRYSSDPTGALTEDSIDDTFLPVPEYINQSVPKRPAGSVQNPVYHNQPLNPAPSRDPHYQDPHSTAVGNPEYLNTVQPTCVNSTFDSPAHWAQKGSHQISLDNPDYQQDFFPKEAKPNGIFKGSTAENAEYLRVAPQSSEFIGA
Sequence of Platelet-derived growth factor receptor beta (P05622 whole entry): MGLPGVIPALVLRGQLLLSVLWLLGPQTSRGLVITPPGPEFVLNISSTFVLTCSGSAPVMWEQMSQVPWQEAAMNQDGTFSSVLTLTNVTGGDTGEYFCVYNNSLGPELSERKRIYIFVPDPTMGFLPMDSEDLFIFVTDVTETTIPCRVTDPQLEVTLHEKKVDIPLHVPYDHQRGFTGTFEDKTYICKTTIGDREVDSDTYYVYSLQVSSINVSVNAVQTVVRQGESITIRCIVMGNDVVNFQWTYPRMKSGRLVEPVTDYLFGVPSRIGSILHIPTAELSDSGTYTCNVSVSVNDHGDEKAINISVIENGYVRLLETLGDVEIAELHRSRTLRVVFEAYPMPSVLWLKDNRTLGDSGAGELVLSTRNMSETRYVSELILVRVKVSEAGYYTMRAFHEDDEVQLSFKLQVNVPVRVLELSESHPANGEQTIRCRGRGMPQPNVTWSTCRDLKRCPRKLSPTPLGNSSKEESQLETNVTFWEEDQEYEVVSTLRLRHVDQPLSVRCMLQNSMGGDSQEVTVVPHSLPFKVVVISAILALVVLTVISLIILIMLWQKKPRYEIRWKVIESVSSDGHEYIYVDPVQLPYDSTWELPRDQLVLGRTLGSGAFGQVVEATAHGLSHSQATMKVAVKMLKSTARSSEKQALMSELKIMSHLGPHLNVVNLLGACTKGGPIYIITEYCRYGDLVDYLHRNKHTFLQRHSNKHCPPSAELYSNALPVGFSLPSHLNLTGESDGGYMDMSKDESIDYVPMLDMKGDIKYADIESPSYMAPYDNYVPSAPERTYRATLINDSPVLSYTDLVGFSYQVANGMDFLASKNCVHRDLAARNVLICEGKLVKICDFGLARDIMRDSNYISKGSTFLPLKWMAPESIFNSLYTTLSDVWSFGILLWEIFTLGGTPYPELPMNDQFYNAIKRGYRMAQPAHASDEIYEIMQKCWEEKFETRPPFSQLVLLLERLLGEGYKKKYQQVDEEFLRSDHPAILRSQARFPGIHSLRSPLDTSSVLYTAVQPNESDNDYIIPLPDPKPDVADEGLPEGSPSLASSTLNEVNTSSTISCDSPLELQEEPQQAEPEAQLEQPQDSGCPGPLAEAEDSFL
Sequence of Proto-oncogene tyrosine-protein kinase Src (Homo sapiens, UniProt P12931) (P12931 2-536 limits assumed): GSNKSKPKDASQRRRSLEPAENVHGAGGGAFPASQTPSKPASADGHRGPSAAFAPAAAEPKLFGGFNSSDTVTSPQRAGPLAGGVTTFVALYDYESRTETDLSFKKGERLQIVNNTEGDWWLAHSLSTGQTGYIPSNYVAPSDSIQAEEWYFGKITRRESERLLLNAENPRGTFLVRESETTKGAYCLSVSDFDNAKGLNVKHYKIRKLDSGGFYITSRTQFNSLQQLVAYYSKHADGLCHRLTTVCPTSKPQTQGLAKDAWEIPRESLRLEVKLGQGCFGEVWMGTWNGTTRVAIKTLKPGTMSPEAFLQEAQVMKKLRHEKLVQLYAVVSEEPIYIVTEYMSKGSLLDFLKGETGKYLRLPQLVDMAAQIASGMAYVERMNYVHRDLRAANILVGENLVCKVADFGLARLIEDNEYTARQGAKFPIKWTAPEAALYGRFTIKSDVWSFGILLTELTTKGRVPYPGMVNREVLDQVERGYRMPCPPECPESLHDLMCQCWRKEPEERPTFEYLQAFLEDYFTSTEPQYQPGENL

Compound: CCN(CC)CCOc1cccc(Nc2ncc3cc(-c4c(Cl)cccc4Cl)c(=O)n(C)c3n2)c1
IC50 [1]: 0.03 µM
Weight change (SK-OV-3 [2]): -2 g
IC50 [3]: 0.009 µM
IC50 [4]: 0.0017 µM
IC50 [5]: 0.032 µM
T-C (Mus musculus [6]): -0.4 days
IC50 (C6 [7]; c6): 2.79 µM and 0.4 µM
T-C (C6 [8]): -2 days
Weight change (COLO 205 [9]): Weight gain
Weight change (Mus musculus [10]): -1.6 g
IC50 (NIH3T3 [11]; nih3t3): 0.147 µM and 0.41 µM
Net cell kill (MCF7 [12]): -0.6 log10
IC50 (NIH3T3 [13]): 0.017 µM
T-C (MCF7 [14]): 0.8 days
Weight change (MCF7 [15]): Weight gain
T-C (COLO 205 [16]): 6.8 days
IC50 (C6 [17]; c6): 0.44 µM and 0.12 µM
T-C (HT-29 [18]): -2.5 days
IC50 (C6 [19]; c6): 0.84 µM and 0.35 µM
Weight change (C6 [20]): Weight gain
IC50 (NIH3T3 [21]): 0.017 µM
Net cell kill (COLO 205 [22]): -0.4 log10
T-C (SK-OV-3 [23]): -0.4 days
Weight change (HT-29 [24]): -2 g

IC50 [25]: 0.1 µM
IC50 [26]: 0.91 µM
IC50 [5]: 0.19 µM
IC50 [28]: 0.01 µM
IC50 [29]: 0.68 µM
Compound: Cn1c(=O)c(-c2c(Cl)cccc2Cl)cc2cnc(Nc3ccncc3)nc21
IC50 (NIH3T3 [27]): 0.35 µM
IC50 (C6 [7]; Rattus norvegicus, C6): 6.9 µM
IC50 (NIH3T3 [11]; Mus musculus, NIH3T3): 0.104 µM
IC50 (C6 [17]; Rattus norvegicus, C6): 0.4 µM
IC50 (C6 [19]; Rattus norvegicus, C6): 1.1 µM
IC50 (NIH3T3 [21]): 0.306 µM
